# Measurements from different studies.
# Lines come from different studies, so protocols differ.
# Read-out: cell growth or viability
SMILES,cell line,method,tested at,time,measurement,result
C[C@H]1CN(C)CCCN1c1nccc(-c2noc([C@@]3(C)CCCc4sc(N)c(C#N)c43)n2)n1,NCI-H727,,,5 days,EC50,> 1 µM
O=c1cc(OCc2cc(-c3ccc(C(F)(F)F)cc3)no2)c2ccccc2o1,DND41,MTS,,72 h,IC50,> 100 µM
C[C@H](Oc1nccc(-c2noc3c2CCC[C@@]32CCCc3sc(N)c(C#N)c32)n1)[C@@H]1CCCN1C,NCI-H727,,,5 days,EC50,0.109 µM
CCOC(=O)c1c(-c2ccc(OC)cc2)oc2ccc(OCc3cn(Cc4ccccc4)nn3)c(CN3CCCCC3)c12,J774.A1,resazurin,,18 h,IC50,37.9 µM
COc1cc(C2C3=C(COC3=O)N(CCO)c3cc4c(cc32)CCC4)cc(OC)c1OC (stereo not shown),MCF-12A,ATP luminescence,,48 h,IC50,5.5 µM
Cc1nc(Nc2ncc(C(=O)Nc3c(C)cccc3Cl)s2)cc(N2CC[C@H](O)C2)n1,JeKo-1,ATP luminescence,10 µM,72 h,inhibition,37%
C[C@H]1CNCCN1c1nccc(-c2onc3c2CCC[C@@]32CCCc3sc(N)c(C#N)c32)n1,NCI-H727,,,5 days,EC50,0.406 µM
FC(F)(F)c1cc(OCc2cc(-c3ccc(Cl)cc3Cl)no2)c2ccccc2n1,DND41,MTS,,72 h,IC50,> 100 µM
C[C@H](Oc1nccc(-c2noc([C@@]3(C)CCCc4sc(N)c(C#N)c43)n2)n1)[C@@H]1CCCN1C,NCI-H727,,,5 days,EC50,0.271 µM
O=c1cc(OCc2cc(-c3ccccc3)no2)c2ccccc2o1,DND41,MTS,,72 h,IC50,> 100 µM
C#CCOc1ccc2oc(-c3ccc(OC)cc3)c(C(=O)OCC)c2c1CN1CCCCC1,J774.A1,resazurin,,,IC50,8.2 µM
N/C(=N\O)c1ccc(-c2cc(CNc3cccc4cccnc34)on2)cc1,DND41,MTS,,72 h,IC50,2.3 µM
CCOc1ccc(-c2cc(C(=O)O)c(-c3ccc(Cl)cc3)o2)cc1,WM 266-4,MTT,,48 h,EC50,87 µM
